From ChEMBL document CHEMBL1157849, “The influence of the aziridinyl substituent of benzimidazoles and benzimidazolequinones on toxicity towards normal and Fanconi anaemia cells” (Eur J Med Chem, 2010)
Active and inactive are the calls of the source. No cut-off for these calls is given here.

How the values were obtained:
PD20i = assay: Cytotoxicity against FANCD2-deficient human PD20i cells at 0.001 uM after 24 hrs by MTT assay; assay type: functional, cell-based
Summary of the method: (§1)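 PD20i and PD20:RV human fibroblasts grown in alpha-MEM with 15% uninactivated FBS, penicillin–streptomycin, 2 mM L-glutamine, 37 °C, 5% CO₂. Cells seeded at 10,000/well, both lines in parallel on the same plate, adhered 48 h. Compound added in DMSO (2.5% final), 24 h at 37 °C. MTT read at 550 nm (690 nm reference). Viability as % of DMSO-only control, mean of at least three independent experiments.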

[1] = Cytotoxicity against human GM00637 cells after 24 hrs by MTT assay; assay type: cell-based; conditions: GM00637, 24 h
Summary of the method: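 Cells seeded at 10,000 per well and left 48 h to adhere, then exposed to test solutions in DMSO (2.5% final) for 24 h at 37 °C under humidified 5% CO₂. MTT read-out at 550 nm with 690 nm reference. Viability is expressed as percent of DMSO-only control. IC50 is the concentration reducing mean viability to 50% of control, estimated by nonlinear regression of dose-response curves.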

Homo sapiens = organism: Homo sapiens; assay: Cytotoxicity against wild type FANCD2 expressing human PD20:RV cells at 0.001 uM after 24 hrs by MTT assay; assay type: functional, cell-based; summary of the method: as §1

In the case of O=C1C=CC(=O)c2c1ncn2C[C@@H]1CN1C(c1ccccc1)(c1ccccc1)c1ccccc1 (stereo not given in full), the Activity (PD20i) is reported as “Active” and the IC50 [1] is reported as 150 nM.
With COc1ccc(OC)c2c1ncn2C[C@@H]1CN1C(c1ccccc1)(c1ccccc1)c1ccccc1 (stereo not given in full) the IC50 [1] was 1260 nM.
Work on CCn1cnc2c1C(=O)C=CC2=O yielded an IC50 [1] of 580 nM.
In the case of CO[C@@]12[C@H](COC(N)=O)C3=C(C(=O)C(C)=C(N)C3=O)N1C[C@@H]1N[C@@H]12 [MITOMYCIN], the IC50 [1] is reported as 900 nM.
For O=C1C(N2CC2)=CC(=O)c2c1nc1n2CCCC1, the IC50 [1] was 1060 nM.
For COC1=CC(=O)c2c(nc3n2CCC3)C1=O, the Activity (PD20i) was “inactive” and the IC50 [1] was 360 nM.
Work on O=C1C(N2CC2)=CC(=O)c2c1nc1n2CCCCC1 yielded an IC50 [1] of 560 nM.
Compound COC1=CC(=O)c2c(nc3n2CCCC3)C1=O has an IC50 [1] greater than 1500 nM.
For O=C1C(N2CC2)=CC(=O)c2c1nc1n2CCC1, the Activity (PD20i) was “Active”, the Activity (Homo sapiens) was “Active” and the IC50 [1] was 290 nM.
Compound CCn1cnc2c(OC)ccc(OC)c21 has an IC50 [1] greater than 10000 nM.
Work on COC1=CC(=O)c2c(nc3n2CCCCC3)C1=O yielded an IC50 [1] greater than 1500 nM.
